Laboratory results reported in ChEMBL document CHEMBL3352024, “A new series of HAPs as anti-HBV agents targeting at capsid assembly” (Bioorg Med Chem Lett, 2014).
The source made the active and inactive calls. No cut-off for these calls is given here.

Tests used:
Hepatitis B virus [1] = assay: Antiviral activity against hepatitis B virus infected in human HepG2.2.15 cells assessed as inhibition of viral replication; format: functional, organism-based; details: hepg2 2.2.15
hepatitis B virus [2] = assay: (§1) Selectivity index, ratio of TC50 for human HepG2.2.15 cells to IC50 for hepatitis B virus infected in human HepG2.2.15 cells; format: toxicity, cell-based; details: HepG2.2.15 cells, read-out: Selectivity Index
[3] = Cytotoxicity against human HepG2.2.15 cells after 48 hrs; format: cell-based; details: hepg2 2.2.15, 48 h
Summary of the method: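 HepG2.2.15 cells exposed to compounds for 48 h; cell viability then determined as the cytotoxicity read-out.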

[4] = as §1; format: toxicity, cell-based
[5] = molecular target: Core antigen (Hepatitis B virus) (UniProt Q03732); assay: Inhibition of hepatitis B virus capsid assembly after 24 hrs by HPLC analysis
Sequence of Core antigen (Hepatitis B virus) (Q03732 as listed by the source): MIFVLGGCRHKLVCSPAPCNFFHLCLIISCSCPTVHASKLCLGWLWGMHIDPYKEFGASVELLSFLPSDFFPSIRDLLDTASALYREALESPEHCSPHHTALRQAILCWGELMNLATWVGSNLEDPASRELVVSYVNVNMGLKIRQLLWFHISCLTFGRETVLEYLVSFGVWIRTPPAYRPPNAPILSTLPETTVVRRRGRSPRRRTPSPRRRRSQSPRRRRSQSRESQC
Summary of the method: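 Cp149 capsid protein is mixed with compound in 2× assembly buffer and incubated 24 h. Reactions are analysed by size-exclusion chromatography on an HPLC with autoinjection, on a column equilibrated in 100 mM HEPES pH 7.5, 300 mM NaCl at 0.6 ml/min. Recovered protein is assigned to void (8.5 min), capsid (9.5 min) and dimer (12.5 min) peaks.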

Hepatitis B virus [6] = assay: Inhibition of hepatitis B virus capsid cp149 assembly assessed as reduction in dimer formation at capsid-compound ratio of 1:2 to 1:4 after 24 hrs by HPLC analysis

CCOC(=O)C1=C(CN2CCCCC2)NC(c2c(F)cc(F)cc2F)=NC1c1ccc(F)cc1Cl (stereo not drawn)
IC50 (Hepatitis B virus [1]): 10.24 µmol
selectivity ratio (hepatitis B virus [2]): 2.46
TC0 [3]: 14.56 µmol
TC50 [3]: 25.21 µmol

CCOC(=O)C1=C(CN2CCOCC2)NC(c2c(F)cc(F)cc2F)=NC1c1ccc(F)cc1Cl (stereo not drawn) [listing 1 of 2 here]
IC50 (Hepatitis B virus [1]): 10.57 µmol
Selectivity Index [4]: 3.19
TC0 [3]: 4.83 µmol
TC50 [3]: 33.75 µmol

CCOC(=O)C1=C(CN2CCSCC2)NC(c2c(F)cc(F)cc2F)=NC1c1ccc(F)cc1Cl (stereo not drawn)
TC0 [3]: 4.68 µmol
TC50 [3]: 32.73 µmol

CCOC(=O)C1=C(CN2CCOCC2)NC(c2c(F)cc(F)cc2F)=NC1c1ccc(F)cc1Cl.Cl (stereo not drawn)
IC50 (Hepatitis B virus [1]): 2.35 µmol
Selectivity Index [4]: 13.37
TC0 [3]: 4.51 µmol
TC50 [3]: 31.48 µmol

CCOC(=O)C1=C(CN2CCC(C)CC2)NC(c2c(F)cc(F)cc2F)=NC1c1ccc(F)cc1Cl (stereo not drawn)
IC50 (Hepatitis B virus [1]): 9.56 µmol
TC0 [3]: 4.65 µmol
TC50 [3]: 32.98 µmol

CCOC(=O)C1=C(CN2CCN(C)CC2)NC(c2c(F)cc(F)cc2F)=NC1c1ccc(F)cc1Cl (stereo not drawn)
IC50 (Hepatitis B virus [1]): 7.55 µmol
selectivity ratio (hepatitis B virus [2]): 13.1
TC0 [3]: 14.1 µmol
TC50 [3]: 98.74 µmol

CCOC(=O)C1=C(CN2CCN(C(=O)OCC)CC2)NC(c2c(F)cc(F)cc2F)=NC1c1ccc(F)cc1Cl (stereo not drawn)
TC0 [3]: 4.22 µmol
TC50 [3]: 29.6 µmol

CCCN1CCN(CC2=C(C(=O)OCC)C(c3ccc(F)cc3Cl)N=C(c3c(F)cc(F)cc3F)N2)CC1 (stereo not drawn)
TC0 [3]: 4.45 µmol
TC50 [3]: 31.25 µmol

Nc1ccn([C@@H]2CS[C@H](CO)O2)c(=O)n1 [LAMIVUDINE]
IC50 (Hepatitis B virus [1]): 14.17 µmol
TC0 [3]: 0.82 µmol
TC50 [3]: 5.75 µmol

CCOC(=O)C1=C(CN2CCOCC2)NC(c2c(F)cc(F)cc2N2CCOCC2)=NC1c1ccc(F)cc1Cl (stereo not drawn)
IC50 (Hepatitis B virus [1]): 4.35 µmol
selectivity ratio (hepatitis B virus [2]): 12.7
TC0 [3]: 12.81 µmol
TC50 [3]: 55.25 µmol

CCOC(=O)C1=C(CN2CCOCC2)NC(c2c(F)cc(F)cc2F)=NC1c1ccc(F)cc1Cl (stereo not drawn) [listing 2 of 2 here]
inhibition [5]: Active
inhibition (Hepatitis B virus [6]): Active

CCOC(=O)C1=C(CN(CCO)CCO)NC(c2c(F)cc(F)cc2F)=NC1c1ccc(F)cc1Cl (stereo not drawn)
IC50 (Hepatitis B virus [1]): 6.66 µmol
selectivity ratio (hepatitis B virus [2]): 8.11
TC0 [3]: 13.98 µmol
TC50 [3]: 54.02 µmol

CCOC(=O)C1=C(CN2CCNC(=O)C2)NC(c2c(F)cc(F)cc2F)=NC1c1ccc(F)cc1Cl (stereo not drawn)
IC50 (Hepatitis B virus [1]): 5.74 µmol
selectivity ratio (hepatitis B virus [2]): 5.72
TC0 [3]: 4.7 µmol
TC50 [3]: 32.85 µmol

CCOC(=O)C1=C(CN2CCCC2)NC(c2c(F)cc(F)cc2F)=NC1c1ccc(F)cc1Cl (stereo not drawn)
TC0 [3]: 14.96 µmol
TC50 [3]: 77.29 µmol

CCOC(=O)C1=C(CN2CCN(CC)CC2)NC(c2c(F)cc(F)cc2F)=NC1c1ccc(F)cc1Cl (stereo not drawn)
IC50 (Hepatitis B virus [1]): 6.71 µmol
selectivity ratio (hepatitis B virus [2]): 6.16
TC0 [3]: 13.78 µmol
TC50 [3]: 41.3 µmol
